DAGLB inh = blocks human DAGLB lipase activity | Q8NCG7 | HEK293T DAGLB membrane lysate, EnzChek fluorogenic substrate | inhibition, % at 5.17 µM | hit rate 0.059% among 340,000 | AID 504411; in the data active = inhibition above about 34%;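 note: 0% = enzyme with vehicle and 100% = wells lacking enzyme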
Target sequence (Q8NCG7 whole entry, looked up): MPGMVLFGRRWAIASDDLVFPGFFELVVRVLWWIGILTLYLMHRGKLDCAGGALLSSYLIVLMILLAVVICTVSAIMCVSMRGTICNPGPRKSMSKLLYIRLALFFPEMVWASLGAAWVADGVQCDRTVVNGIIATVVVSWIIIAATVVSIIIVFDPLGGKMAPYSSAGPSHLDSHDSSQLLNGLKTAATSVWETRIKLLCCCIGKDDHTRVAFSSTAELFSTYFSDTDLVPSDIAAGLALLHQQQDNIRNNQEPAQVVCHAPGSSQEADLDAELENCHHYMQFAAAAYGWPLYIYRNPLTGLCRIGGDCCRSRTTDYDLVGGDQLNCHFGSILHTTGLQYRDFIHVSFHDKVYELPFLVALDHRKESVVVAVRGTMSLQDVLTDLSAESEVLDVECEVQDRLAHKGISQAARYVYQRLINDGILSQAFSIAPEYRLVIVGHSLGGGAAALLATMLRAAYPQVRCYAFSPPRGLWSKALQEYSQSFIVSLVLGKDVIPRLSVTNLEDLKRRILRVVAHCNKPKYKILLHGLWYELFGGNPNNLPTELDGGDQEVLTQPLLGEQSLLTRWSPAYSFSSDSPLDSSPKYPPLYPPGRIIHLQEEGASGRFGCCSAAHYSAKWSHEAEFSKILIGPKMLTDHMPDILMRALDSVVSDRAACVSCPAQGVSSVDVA
Ecoli rRNA inh = inhibitors of bacterial rRNA selective over humanized ribosomes | GFP signal change (wild-type ribosome), % (test concentration not listed) | hit rate 1.6% among 350,000 | E. coli WT GFP vs humanized-ribosome RFP mutants, fluorescence, 24 h; active compounds read low; DMSO median 0, no signal -100 | AID 720706;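 active = significant combined selectivity score with lowered wild-type GFP, culture density cut under 30%, mutant RFP and density less affected; inactive = any of these conditions unmet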
MT1-MMP act inh = MT1-MMP (human) activation inhibition | P50281 | HT1080 RFP-PRO-GFP cells, GFP/RFP ratio fluorescence, overnight; percent of plate control window, DMSO zero | GFP/RFP ratio change, % at 20 µM | hit rate 0.061% among 360,000 | AID 651647;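 active = GFP/RFP ratio change of at least 30% with cell ATP level not reduced by more than half and red fluorescence within 50% of control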
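Assay system: HT1080 RFP-PRO-GFP cells | Dosing: 20 µM single dose, 1% DMSO | Incubation: Cells overnight before dosing, compound overnight, 37 °C, 5% CO2 | Evaluation: GFP/RFP fluorescence ratio | Control set: DMSO-only wells and HT1080 RFP-L50D-GFP cell wells as references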
SKN-1 block = blocks SKN-1 activity in C. elegans. C. elegans VP596 Pgst-4::GFP/RFP ratio, acrylamide-induced, 24 h. inhibition, % at 21.8 µM. hit rate 0.49% among 360,000. AID 624304;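 active = interference check ratio from 0.5 to 1.5 plus GFP to RFP signal ratio inhibition reaching or exceeding a fixed threshold, cut at about 30% in these data, passing the limit was not always enough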
iPSC survival up = increases survival of single human iPS cells; hiPSC single-cell survival, ATPlite luminescence; 100% = ROCK inhibitor wells, 0% = DMSO; survival enhancement, % at 20 µM; hit rate 0.044% among 360,000; AID 602274; in the data active = survival enhancement above about 18%;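 note: cells exposed to compounds for 16 hours before the ATP read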
Cneo AK release = Cryptococcus neoformans lysis via adenylate kinase release. AID 651654. lysis activity, % at 15 µM. hit rate 0.2% among 360,000. C. neoformans lysis, adenylate kinase release luminescence, 4 h; normalised: neutral wells 0, clomiphene wells 100;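 active = mean lysis activity across replicates of at least 80%, whatever share of replicates individually reach that level; inactive = mean lysis activity below 80%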
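Material: C. neoformans cells | Amount: Yeast cell density of 5 × 10^6 cells/mL | Medium: Fresh YPD growth medium | Dosing: Single dose | Times: Static 4 h at 37 °C with compound, 1 h detection | Detection: AK luminescence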
DAGLB inh conf = DAGLB (human) inhibition, confirmation screen | shares compounds with DAGLB inh | hit rate 73% among 190 | inhibition, % at 5.17 µM | AID 504445 | HEK293T DAGLB membrane lysate, EnzChek fluorogenic substrate;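 active = mean inhibition over triplicate wells above a set limit taken from the primary lipase screen, cut at about 34% in these data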;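 note: 0% = DAGLB with DMSO and 100% = wells lacking DAGLB enzyme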
MT1-MMP act val = validation of inhibitors of human MT1-MMP activation; HT1080 RFP-PRO-GFP cells, GFP and RFP fluorescence ratio, overnight; hit rate 10% among 200; inhibition, % at 20 µM; shares compounds with MT1-MMP act inh;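 active = inhibition of at least 50% in the primary cell screen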
Starred values were filed as active, the others as inactive; · = no result given. Compounds with a hit are over-represented: about 1.8% of the library has one in this group of screens.

SMILES	DAGLB inh	Ecoli rRNA inh	MT1-MMP act inh	SKN-1 block	iPSC survival up	Cneo AK release	MT1-MMP act val	others
Fc1ccc2nc(-c3ccccc3)ccc2c1	·	15	2	28	-2	-1	·
O=C(O)c1cc(N=Nc2c(O)ccc3ccccc23)cc(C(=O)O)c1	3	11	33*	33	1	·	30
C[C@@H]1CN([C@H](C)CO)S(=O)(=O)c2ccc(C#CCN(C)C)cc2O[C@H]1CN(C)Cc1ccccc1F	·	-29	·	·	·	3	·
COc1ccc(-c2csc3nc(-c4ccccc4OC)oc(=O)c23)cc1	43*	-20*	-4	2	1	1	·	DAGLB inh conf=41*
Nc1nc(-c2ccccc2)c(N=Nc2ccccc2Cl)s1	65*	·	42*	49*	-1	·	47	DAGLB inh conf=91*
C/C(=C\c1ccccc1)C(=O)N1CCC=CC1=O	·	·	·	·	·	5	·
CO[C@@H]1CN(C)C(=O)c2ccc(NC(=O)NC(C)C)cc2OC[C@@H](C)N(C(=O)C2CCC2)C[C@H]1C	·	1	·	·	·	·	·
Cc1cc(N(CCO)CCO)ccc1N=Nc1cc(F)ccc1F	43*	-52	33*	29	0	-2	39	DAGLB inh conf=45*
NC(=O)c1c(N)[nH]c(C(=O)c2ccccc2)c1-c1ccc(Cl)cc1Cl	·	-16	·	·	·	·	·
COc1ccc(/C=C/C(=O)O)cc1S(=O)(=O)NCc1ccco1	1	14	1	-16	-1	·	·
Oc1ccc(N=Nc2c(O)ccc3ccccc23)cc1	49*	-63	73*	32	0	0	41
C[C@@H]1CN([C@@H](C)CO)C(=O)c2cc(-c3cncnc3)cnc2O[C@H]1CN(C)C(=O)Cc1cccnc1	·	2	·	·	·	5	·
O=C(Nc1ccc(F)cc1)C1CC2CCC1C2 (stereo not drawn)	-3	-3	0	4	1	1	·
CC(C)(C)N(Cc1ccccc1)C(=O)c1cccs1	-7	6	-4	4	0	2	·
C[C@H]1CC=CC[C@H](c2ccccc2)NC(=O)[C@@H](Cc2ccccc2)N(C)C(=O)c2ccccc2O1 (mixture of isomers)	·	-4	·	·	·	·	·
Cc1cc(=O)n2[nH]c(-c3ccc(C(C)(C)C)cc3)cc2n1	3	·	34*	-4	-2	-8	24
COc1cc(C(=O)Nc2ccc(O)cc2C(=O)O)ccc1OC(C)=O	-2	·	37*	8	0	·	2
C[C@@H]1CCCCO[C@@H](CN(C)C)[C@@H](C)CN([C@@H](C)CO)C(=O)c2cc(NC(=O)C3CCCCC3)ccc2O1	·	1	·	·	·	-3	·
Cc1ccc(S(=O)(=O)Nc2cccc3c2O[C@H](CN(C)S(=O)(=O)c2cccs2)[C@@H](C)CN([C@H](C)CO)C3=O)cc1	·	-1	·	·	·	-38	·
Cc1cc(NC(=O)c2c(-c3ccccc3Cl)noc2C)no1	1	10	1	0	0	·	·
C/C=C/c1cnc2c(c1)C(=O)N([C@@H](C)CO)C[C@@H](C)[C@@H](CN(C)C(=O)C1CC1)O2	·	6	·	·	·	·	·
O=C1c2cccc(NCCCNCCO)c2C(=O)c2cccc(NCCCNCCO)c21	6	-40	68*	78	-3	·	55*
CCC(/C=C1\Oc2ccc(OC)cc2N1C)=C\c1sc2ccccc2[n+]1CCCS(=O)(=O)[O-]	0	10	35*	79	0	2	-110
CC(CNC(=O)CN1C(=O)CCSc2ccccc21)c1ccccc1 (stereo not drawn)	-3	-2	0	3	0	1	·
COc1cc(/C=N/c2oc(C)c(C)c2C#N)cc(Br)c1O	1	8	33*	13	0	1	8
SMILES	DAGLB inh	Ecoli rRNA inh	MT1-MMP act inh	SKN-1 block	iPSC survival up	Cneo AK release	MT1-MMP act val	others
COc1ccc(Nc2ccccc2N)cc1	-2	·	31*	7	0	·	51*
C[C@H](CO)N1C[C@H](C)[C@H](CN(C)C(=O)c2cccc(F)c2)Oc2ncc(-c3cncnc3)cc2C1=O	·	4	·	·	·	-5	·
Cc1ccc(S(=O)(=O)/N=C2\C=C(Nc3cccc(C(=O)O)c3)C(=O)c3ccccc32)c(C)c1	46*	9	21	27	0	-2	·	DAGLB inh conf=46*
CCN1/C(=C2/SC(=S)N(C)C2=O)C=Cc2cc(C)ccc21	4	3	31*	21	0	3	18
Nc1nc(-c2ccccc2)c(N=Nc2cccc3ccccc23)s1	61*	·	34*	24	1	·	38	DAGLB inh conf=66*
COc1cc(/C=C2\SC(=O)N(c3ccccc3Cl)C2=O)cc([N+](=O)[O-])c1O	42*	5	31*	2	2	-3	27	DAGLB inh conf=38*
CC/C(=N\Nc1ccc([N+](=O)[O-])cc1[N+](=O)[O-])c1ccc(O)cc1	39*	-1	35*	19	1	1	27	DAGLB inh conf=38*
CC1(C)CC(=O)C2=C(C1)N=C1c3ccccc3C(=O)C1C2c1ccc(Cl)cc1 (stereo not drawn)	37*	·	-37	8	-2	-1	·	DAGLB inh conf=35*
Cc1ccc(S(=O)(=O)N2[C@@H](c3ccc(F)cc3)C(C(=O)O)=CC[C@H]2c2ccc3c(c2)OCO3)cc1	6	-18	-1	-10	3	7	·
COc1ccc(-c2oc3ccc(-c4ccc(OC)nc4)cc3c2C#CC2(O)CCCCC2)cc1	-9	7	32*	15	-1	-5	10
C[C@@H]1CN([C@@H](C)CO)C(=O)Cc2cc(NC(=O)Nc3ccc(F)cc3)ccc2O[C@H]1CN(C)Cc1ccccc1	·	-21	·	·	·	-2	·
O=C(C1=C[C@H](c2csc3ccccc23)C[C@H](OCCCCO)O1)N1CCCCCCC1	·	·	·	·	·	5	·
C[C@H](CO)N1C[C@H](C)[C@H](CN(C)S(=O)(=O)c2cccs2)OCCCC[C@H](C)Oc2ccc(NC(=O)Cc3ccccc3)cc2C1=O	·	-5	·	·	·	-2	·
O=C(Nc1ccc(OC(F)(F)F)cc1)Oc1ccccc1N1CCOCC1	0	-47	-1	0	-1	·	·
Cc1ccnc(SCc2cn3c(C)cccc3n2)n1	-2	-10	-2	5	0	·	·
COc1ccc(CN(C)C[C@@H]2Oc3c(NS(=O)(=O)c4ccc(OC)cc4)cccc3C(=O)N([C@H](C)CO)C[C@H]2C)cc1	·	0	·	·	·	-2	·
O=C(C1CCC1)N1CCCCN2[C@H](CO)[C@@H](c3ccc(-c4cccc(F)c4)cc3)[C@@H]2C1	·	·	·	·	·	1	·

Source: PubChem
